The values below come from ChEMBL document CHEMBL3120098, “Structure-activity relationship (SAR) optimization of 6-(indol-2-yl)pyridine-3-sulfonamides: identification of potent, selective, and orally bioavailable small molecules targeting hepatitis C (HCV) NS4B” (J Med Chem, 2014).

The test system of data set [1] is Hepatitis C virus. The data set can be described thus: Antiviral activity against HCV1b Con1 infected in human HuH7 cells assessed as inhibition of viral RNA replication by RT-PCR analysis. Type of data set: functional, organism-based, Hepacivirus hominis. The conditions noted are these: isolate Con1, Huh-7.
A short description of data set [2]: Toxicity in human HuH7 cells assessed as effect on GAPDH mRNA level. In kind it is cell-based, Huh-7. A digest of the protocol:
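Run in parallel with replicon assay in Con1 replicon Huh-7 cells (0.5% DMSO, 37 °C); endogenous GAPDH mRNA quantified by TaqMan RT-PCR; highest concentration tested 10000 nM.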

Data set [3] in a line: AUC (0 to 6 hrs) in Sprague-Dawley rat at 10 mg/kg, po. Type of data set: ADME, organism-based. Set-up: time < 6 hr, dose 10 mg/kg, route oral. The conditions noted are these: plasma.
Data set [4] is described as follows: Ratio of EC50 for HCV1b Con1 to plasma concentration in Sprague-Dawley rat at 10 mg/kg, po after 6 hrs.

The EC50 is the concentration that produces a half-maximal response. On to `CCc1cc2c(cc1F)c(C#N)c(-c1ccc(S(N)(=O)=O)cn1)n2-c1ncccn1`, for which, in data set [1], the EC50 is more than 10000 nM.

Consider `CC(O)c1cc2c(cc1F)c(C#N)c(-c1ccc(S(=O)(=O)N[C@@H](C)C(F)(F)F)cn1)n2-c1ncccn1` (stereo not given in full), for which the EC50 in data set [1] stood at 68 nM.

As to `CC(O)c1cc2c(cc1F)c(C#N)c(-c1ccc(S(N)(=O)=O)cn1)n2-c1ncccn1` (stereo not given), the EC50 in data set [1] was more than 10000 nM.

A word on the IC50: it is the midpoint of a concentration-inhibition curve. Broadly, the AUC(0-t) is exposure summed from dosing to a finite time, without extrapolation to infinity. As to `C[C@H](NS(=O)(=O)c1ccc(-c2c(C#N)c3cc(F)c(C4CC4)cc3n2-c2ncccn2)nc1)C(F)(F)F`, in data set [2], the IC50 is more than 10000 nM. Also, in data set [3], the area under the curve AUC(0-t) at 6 h was 2.04 µM·h. Moreover, in data set [4], the Ratio was found to be 75. The 50% effective concentration (EC50) in data set [1] was 6 nM.

For the compound `C[C@H](NS(=O)(=O)c1ccc(-c2c(C#N)c3cc(F)c(C4CC4)cc3n2-c2ccccn2)nc1)C(F)(F)F`, in data set [2], the IC50 is more than 10000 nM. Besides, the EC50 in data set [1] was 16 nM.

As to `C[C@H](NS(=O)(=O)c1ccc(-c2c(C#N)c3cc(F)c(C4CC4)cc3n2-c2ccc(F)cn2)nc1)C(F)(F)F`, the IC50 in data set [2] was more than 10000 nM. Besides, in data set [3], the AUC(0-t) at 6 h worked out at 1.7 µM·h. For the same compound, the Ratio in data set [4] is 20. In addition, the EC50 in data set [1] is 12 nM.

Regarding `Cc1cnc(-n2c(-c3ccc(S(=O)(=O)N[C@@H](C)C(F)(F)F)cn3)c(C#N)c3cc(F)c(C)cc32)nc1`, in data set [2], the half-inhibitory concentration (IC50) was more than 10000 nM. For the same compound, the EC50 in data set [1] came out at 32 nM.

As to `Cc1cc2c(cc1F)c(C#N)c(-c1ccc(S(=O)(=O)N[C@@H](C)C(F)(F)F)cn1)n2-c1ccc(F)cn1`, the IC50 in data set [2] is more than 10000 nM. In addition, the AUC(0-t) at 6 h in data set [3] was 3.45 µM·h. Further, the Ratio in data set [4] is listed as 42. Moreover, the EC50 in data set [1] is 8 nM.

As to `Cc1ccc(-n2c(-c3ccc(S(=O)(=O)N[C@@H](C)C(F)(F)F)cn3)c(C#N)c3cc(F)c(C)cc32)nc1`, the IC50 in data set [2] was more than 10000 nM. The EC50 in data set [1] was 25 nM.

Take `Cc1cc2c(cc1F)c(C#N)c(-c1ccc(S(=O)(=O)N[C@@H](C)C(F)(F)F)cn1)n2-c1ncccc1C`: the IC50 in data set [2] was more than 10000 nM. Moreover, the EC50 in data set [1] was found to be 400 nM.

`CCc1cc2c(cc1F)c(C#N)c(-c1ccc(S(=O)(=O)N[C@@H](C)C(F)(F)F)cn1)n2-c1ccncc1`: the IC50 in data set [2] was more than 10000 nM. Further, the AUC(0-t) at 6 h in data set [3] came to 6.38 µM·h. For the same compound, the Ratio in data set [4] turned out to be 47. Also, the EC50 in data set [1] was found to be 9 nM.

Regarding `CCc1cc2c(cc1F)c(C#N)c(-c1ccc(S(=O)(=O)N[C@@H](C)C(F)(F)F)cn1)n2-c1cnccn1`, in data set [2], the IC50 is more than 10000 nM. In addition, the AUC(0-t) at 6 h in data set [3] came out at 0.345 µM·h. Besides, in data set [4], the Ratio worked out at 14. The EC50 in data set [1] was found to be 4 nM.

Regarding `CCc1cc2c(cc1F)c(C#N)c(-c1ccc(S(=O)(=O)N[C@@H](C)C(F)(F)F)cn1)n2-c1nccs1`, the IC50 in data set [2] is more than 10000 nM. The AUC(0-t) at 6 h in data set [3] came out at 2.75 µM·h. For the same compound, in data set [4], the Ratio came out at 347. In data set [1], the EC50 came out at 2 nM.

As to `CCc1cc2c(cc1F)c(C#N)c(-c1ccc(S(=O)(=O)N[C@@H](C)C(F)(F)F)cn1)n2-c1ncc(C)cn1`, the IC50 in data set [2] was more than 10000 nM. This compound also registered an AUC(0-t) at 6 h in data set [3] of 7.24 µM·h. Further, the Ratio in data set [4] is recorded as 44. The EC50 in data set [1] was determined as 23 nM.

Take `CCc1cc2c(cc1F)c(C#N)c(-c1ccc(S(=O)(=O)N[C@@H](C)C(F)(F)F)cn1)n2-c1ccc(F)cn1`: in data set [2], the half-maximal inhibitory concentration (IC50) was more than 10000 nM. For the same compound, in data set [3], the AUC(0-t) at 6 h was 1.79 µM·h. In addition, the Ratio in data set [4] was determined as 12. Also, the EC50 in data set [1] was 13 nM.

For the compound `Cc1cc(F)c2c(C#N)c(-c3ccc(S(=O)(=O)N[C@@H](C)C(F)(F)F)cn3)n(C3CCC3)c2c1`, in data set [2], the IC50 was more than 10000 nM. Also, the EC50 in data set [1] was 153 nM.

Consider `C[C@H](NS(=O)(=O)c1ccc(-c2c(C#N)c3ccc(OC(F)F)cc3n2-c2ncccn2)nc1)C(F)(F)F`, for which the IC50 in data set [2] was more than 10000 nM. In addition, in data set [3], the AUC(0-t) at 6 h stood at 20.1 µM·h. Also, in data set [1], the EC50 worked out at 7 nM.

With `Cc1ccc2c(C#N)c(-c3ccc(S(=O)(=O)N[C@@H](C)C(F)(F)F)cn3)n(-c3ncccn3)c2c1`, the IC50 in data set [2] was more than 10000 nM. In addition, the EC50 in data set [1] came out at 3 nM.

Regarding `C[C@H](NS(=O)(=O)c1ccc(-c2c(C#N)c3cc(F)c(OC(F)F)cc3n2-c2ncccn2)nc1)C(F)(F)F`, in data set [2], the IC50 was more than 10000 nM. The AUC(0-t) at 6 h in data set [3] is 3.81 µM·h. In data set [1], the EC50 turned out to be 16 nM.

Take `Cc1cc2c(cc1F)c(C#N)c(-c1ccc(S(=O)(=O)N[C@@H](C)C(F)(F)F)cn1)n2-c1cnccn1`: the IC50 in data set [2] is more than 10000 nM. The AUC(0-t) at 6 h in data set [3] turned out to be 0.885 µM·h. Moreover, the Ratio in data set [4] was determined as 9. For the same compound, in data set [1], the EC50 turned out to be 9 nM.

For `Cc1cc2c(cc1F)c(C#N)c(-c1ccc(S(=O)(=O)N[C@@H](C)C(F)(F)F)cn1)n2-c1cccnn1`, the IC50 in data set [2] was more than 10000 nM. Moreover, the AUC(0-t) at 6 h in data set [3] was determined as 3.26 µM·h. The Ratio in data set [4] turned out to be 22. Also, in data set [1], the EC50 was determined as 13 nM.

As to `Cc1cc2c(cc1F)c(C#N)c(-c1ccc(S(=O)(=O)N[C@@H](C)C(F)(F)F)cn1)n2-c1nccs1`, in data set [2], the IC50 is more than 10000 nM. In addition, the AUC(0-t) at 6 h in data set [3] amounted to 1.76 µM·h. The Ratio in data set [4] is on record as 96. The EC50 in data set [1] worked out at 3 nM.

Turning to `Cc1cc2c(cc1F)c(C#N)c(-c1ccc(S(=O)(=O)N[C@@H](C)C(F)(F)F)cn1)n2-c1cscn1`, in data set [2], the IC50 was more than 10000 nM. Besides, the AUC(0-t) at 6 h in data set [3] was determined as 10.3 µM·h. For the same compound, the Ratio in data set [4] was 35. In data set [1], the EC50 stood at 20 nM.

As for `Cc1cc2c(cc1F)c(C#N)c(-c1ccc(S(=O)(=O)N[C@@H](C)C(F)(F)F)cn1)n2-c1cncs1`, in data set [2], the IC50 was more than 10000 nM. This compound also yielded an AUC(0-t) at 6 h in data set [3] of 6.27 µM·h. For the same compound, in data set [4], the Ratio was 38. Further, the EC50 in data set [1] came out at 7 nM.

In the case of `Cc1cc2c(cc1F)c(C#N)c(-c1ccc(S(=O)(=O)N[C@@H](C)C(F)(F)F)cn1)n2-c1cccs1`, the IC50 in data set [2] was more than 10000 nM. The same compound showed an AUC(0-t) at 6 h in data set [3] of 0.48 µM·h. Moreover, in data set [4], the Ratio came out at 29. Moreover, in data set [1], the concentration for a half-maximal effect (EC50) stood at 2 nM.

For the compound `C[C@H](NS(=O)(=O)c1ccc(-c2c(C#N)c3cc(O)c(OC(F)F)cc3n2C2CCC2)nc1)C(F)(F)F`, the half-inhibitory concentration (IC50) in data set [2] is more than 10000 nM. The EC50 in data set [1] was determined as 63 nM.

Turning to `Cc1cc2c(C#N)c(-c3ccc(S(=O)(=O)N[C@@H](C)C(F)(F)F)cn3)n(C3CCC3)c2cc1OC(F)F`, the IC50 in data set [2] was found to be 10000 nM. In data set [1], the EC50 is 108 nM.

As for `CCc1cc2c(C#N)c(-c3ccc(S(=O)(=O)N[C@@H](C)C(F)(F)F)cn3)n(C3CCC3)c2cc1OC(F)F`, the IC50 in data set [2] is more than 10000 nM. For the same compound, the EC50 in data set [1] came out at 1400 nM.

In the case of `C[C@H](NS(=O)(=O)c1ccc(-c2c(C#N)c3cc(F)c(C4CC4)cc3n2C2CCC2)nc1)C(F)(F)F`, in data set [2], the IC50 is more than 10000 nM. For the same compound, the EC50 in data set [1] stood at 28 nM.

With `C[C@H](NS(=O)(=O)c1ccc(-c2c(C#N)c3cc(F)c(O)cc3n2C2CCC2)nc1)C(F)(F)F`, the IC50 in data set [2] is more than 10000 nM. Further, in data set [1], the EC50 turned out to be 410 nM.

Take `C[C@H](NS(=O)(=O)c1ccc(-c2c(C#N)c3cc(F)c(Cl)cc3n2C2CCC2)nc1)C(F)(F)F`: the IC50 in data set [2] is more than 10000 nM. In addition, the EC50 in data set [1] was 460 nM.

As to `COc1cc2c(cc1F)c(C#N)c(-c1ccc(S(=O)(=O)N[C@@H](C)C(F)(F)F)cn1)n2C1CCC1`, the IC50 in data set [2] was more than 10000 nM. Moreover, the EC50 in data set [1] is 74 nM.

Consider `CSc1cc2c(cc1F)c(C#N)c(-c1ccc(S(=O)(=O)N[C@@H](C)C(F)(F)F)cn1)n2C1CCC1`, for which, in data set [2], the IC50 was more than 10000 nM. The EC50 in data set [1] amounted to 35 nM.

`C[C@H](NS(=O)(=O)c1ccc(-c2c(C#N)c3c(F)cc(OC(F)F)cc3n2C2CCC2)nc1)C(F)(F)F`: the IC50 in data set [2] is more than 10000 nM. In data set [1], the EC50 was found to be 18 nM.
